Data reported in ChEMBL document CHEMBL2202999, “Synthesis of bivalent lactosides and their activity as sensors for differences between lectins in inter- and intrafamily comparisons” (Bioorg Med Chem Lett, 2012).

What was measured:
[1] = molecular target: T1, Beta-galactoside-binding lectin (Gallus gallus, UniProt P07583); assay: Inhibition of binding of biotinylated chicken galectin-1B to surface immobilized asialofetuin by solid phase assay relative to free lactose
T1 sequence (P07583 whole entry): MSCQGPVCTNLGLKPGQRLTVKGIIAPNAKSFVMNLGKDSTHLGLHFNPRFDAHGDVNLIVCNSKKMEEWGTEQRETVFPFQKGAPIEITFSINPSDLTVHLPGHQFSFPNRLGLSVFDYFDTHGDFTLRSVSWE
Method in brief: (§1)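 Asialofetuin was adsorbed to microtiter wells at a constant coating amount, and its N-glycans served as ligand. Biotinylated lectin at a lectin-specific concentration was added with inhibitor. IC50 (mM) was normalized to lactose, and potency was expressed relative to free lactose. Assays were run in triplicate across up to five independent series.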

Galectin-3 [2] = molecular target: T2, Galectin-3 (Gallus gallus, UniProt A4GTP0); assay: Inhibition of binding of biotinylated truncated chicken galectin-3 to surface immobilized asialofetuin by solid phase assay
T2 sequence (A4GTP0 whole entry): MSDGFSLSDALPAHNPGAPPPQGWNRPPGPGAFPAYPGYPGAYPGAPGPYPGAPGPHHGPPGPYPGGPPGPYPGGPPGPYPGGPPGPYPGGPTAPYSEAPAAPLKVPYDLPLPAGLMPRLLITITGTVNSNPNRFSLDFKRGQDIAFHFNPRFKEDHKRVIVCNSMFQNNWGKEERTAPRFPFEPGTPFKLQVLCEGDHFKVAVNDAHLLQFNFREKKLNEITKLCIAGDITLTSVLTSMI
Method in brief: (§2)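 Asialofetuin was adsorbed to microtiter wells at a constant coating amount, and its N-glycans served as ligand. Biotinylated lectin at a lectin-specific concentration was added with inhibitor. Assays were run in triplicate across up to five independent series.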

[3] = Inhibition of binding of biotinylated chicken galectin-8S to surface immobilized asialofetuin by solid phase assay relative to free lactose; design: species or system Gallus gallus; method in brief: as §1
[4] = Inhibition of binding of biotinylated chicken galectin-8L to surface immobilized asialofetuin by solid phase assay; design: species or system Gallus gallus; method in brief: as §1
[5] = Inhibition of binding of biotinylated chicken galectin-8S to surface immobilized asialofetuin by solid phase assay; design: species or system Gallus gallus; method in brief: as §1
[6] = Inhibition of binding of biotinylated Erythrina crista-galli agglutinin to surface immobilized asialofetuin by solid phase assay; method in brief: as §2
[7] = Inhibition of binding of biotinylated chicken galectin-1A to surface immobilized asialofetuin by solid phase assay relative to free lactose; design: species or system Gallus gallus; method in brief: as §1
[8] = Inhibition of binding of biotinylated chicken galectin-8L to surface immobilized asialofetuin by solid phase assay relative to free lactose; design: species or system Gallus gallus; method in brief: as §2
Galectin-3 [9] = molecular target: T2, Galectin-3; assay: Inhibition of binding of biotinylated chicken galectin-3 to surface immobilized asialofetuin by solid phase assay; method in brief: as §2
[10] = Inhibition of binding of biotinylated chicken galectin-8N to surface immobilized asialofetuin by solid phase assay relative to free lactose; design: species or system Gallus gallus; method in brief: as §1
[11] = molecular target: T1, Beta-galactoside-binding lectin; assay: Inhibition of binding of biotinylated chicken galectin-1B to surface immobilized asialofetuin by solid phase assay; method in brief: as §1
[12] = Inhibition of binding of biotinylated chicken galectin-2 to surface immobilized asialofetuin by solid phase assay relative to free lactose; design: species or system Gallus gallus; method in brief: as §1
Galectin-3 [13] = molecular target: T2, Galectin-3; assay: Inhibition of binding of biotinylated truncated chicken galectin-3 to surface immobilized asialofetuin by solid phase assay relative to free lactose; method in brief: as §2
[14] = Inhibition of binding of biotinylated chicken galectin-2 to surface immobilized asialofetuin by solid phase assay; design: species or system Gallus gallus; method in brief: as §1
[15] = Inhibition of binding of biotinylated chicken galectin-8N to surface immobilized asialofetuin by solid phase assay; design: species or system Gallus gallus; method in brief: as §1
[16] = Inhibition of binding of biotinylated Erythrina crista-galli agglutinin to surface immobilized asialofetuin by solid phase assay relative to free lactose; method in brief: as §1
[17] = Inhibition of binding of biotinylated Viscum album agglutinin to surface immobilized asialofetuin by solid phase assay relative to free lactose; method in brief: as §2
Galectin-3 [18] = molecular target: T2, Galectin-3; assay: Inhibition of binding of biotinylated chicken galectin-3 to surface immobilized asialofetuin by solid phase assay relative to free lactose; method in brief: as §1
[19] = Inhibition of binding of biotinylated chicken galectin-1A to surface immobilized asialofetuin by solid phase assay; design: species or system Gallus gallus; method in brief: as §1
[20] = Inhibition of binding of biotinylated Viscum album agglutinin to surface immobilized asialofetuin by solid phase assay; method in brief: as §1
[21] = molecular target: T3, Galectin-3 (Gallus gallus) (UniProt A4GTP0); assay: (§3) Inhibition of binding of biotinylated chicken galectin-3 to CHO cells at 1 mM by cytofluorometry; format: cell-based
T3 sequence (whole entry): T2 sequence (A4GTP0 whole entry)
Method in brief: (§4)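 Labeled lectin, with or without inhibitor, was incubated with aliquots of cell suspensions from the same passage: human SW480 colon adenocarcinoma cells for Erythrina agglutinin, CHO cells for the galectins. Binding was quantified by cytofluorometry as % positive cells and mean fluorescence intensity. Readings were normalized between a lectin-only control (100%) and a no-lectin background (0%). Runs were done in triplicate across at least three independent series.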

CHO = assay: Inhibition of binding of biotinylated chicken galectin-8S to CHO cells at 1 mM by cytofluorometry; format: cell-based; conditions: Gallus gallus; method in brief: as §4
SW480 = assay: Inhibition of binding of biotinylated Erythrina crista-galli agglutinin to SW480 cells at 0.2 mM by cytofluorometry; format: cell-based; method in brief: as §4
[22] = molecular target: T3, Galectin-3 (Gallus gallus); assay: (§5) Inhibition of binding of biotinylated truncated chicken galectin-3 to CHO cells at 2 mM by cytofluorometry; format: cell-based; method in brief: as §4
[23] = molecular target: Galectin-3 (Gallus gallus) (UniProt A4GTP0); assay: as §3; format: cell-based; method in brief: as §4; remark: listed apart in the source
[24] = molecular target: Galectin-3 (Gallus gallus) (UniProt A4GTP0); assay: as §5; format: cell-based; method in brief: as §4; remark: listed apart in the source
[25] = molecular target: T3, Galectin-3 (Gallus gallus); conditions: CHO, 0.25 mM

Molecule | relative potency [1] | IC50 (Galectin-3 [2]) | IC50 [3] | IC50 [4] | IC50 [5] | IC50 [6] | relative potency [7] | IC50 [8] | IC50 (Galectin-3 [9]) | relative potency [10] | IC50 [11] | relative potency [12] | IC50 (Galectin-3 [13]) | IC50 [14] | IC50 [15] | relative potency [16] | relative potency [17] | IC50 [19] | IC50 [20] | inhibition (SW480) | other results
O=C(/C=C/C(=O)N[C@@H]1O[C@H](CO)[C@@H](O[C@@H]2O[C@H](CO)[C@H](O)[C@H](O)[C@H]2O)[C@H](O)[C@H]1O)N[C@@H]1O[C@H](CO)[C@@H](O[C@@H]2O[C@H](CO)[C@H](O)[C@H](O)[C@H]2O)[C@H](O)[C@H]1O |  | 4200 µM | 700 µM | 4500 µM | 2500 µM | 1200 µM |  |  | 600 µM |  | 1300 µM |  |  | 1400 µM | 800 µM |  |  | 360 µM | 550 µM | 89% | inhibition [21]: 45%; inhibition (CHO): 70%; inhibition [22]: 47%
LACTOSE, ANHYDROUS [listing 1 of 2 here] |  |  |  |  |  |  |  |  |  |  |  |  |  |  |  |  |  |  |  | 86% | inhibition [23]: 75%; inhibition (CHO): 39%; inhibition [24]: 67%
LACTOSE, ANHYDROUS [listing 2 of 2 here] |  |  |  | 5000 µM | 1800 µM |  |  |  |  |  |  |  |  | 6000 µM | 1600 µM |  |  | 500 µM | 600 µM |  | 

The next lines start with results.

relative potency [1] | IC50 (Galectin-3 [2]) | IC50 [3] | IC50 [4] | IC50 [5] | IC50 [6] | relative potency [7] | IC50 [8] | IC50 (Galectin-3 [9]) | relative potency [10] | IC50 [11] | relative potency [12] | IC50 (Galectin-3 [13]) | IC50 [14] | IC50 [15] | relative potency [16] | relative potency [17] | IC50 [19] | IC50 [20] | Molecule | inhibition (SW480) | other results
8.7 | 5000 µM | 600 µM | 2400 µM | 3000 µM | 1300 µM | 0.5 | 2100 µM | 14 µM | 4 | 460 µM | 9.2 | 900 µM | 650 µM | 400 µM | 0.8 | 0.5 | 1400 µM | 1300 µM | C=CC[C@@H]1O[C@@H](C(=O)NCc2ccc(CNC(=O)[C@H]3O[C@H](CC=C)[C@H](OCc4ccccc4)[C@@H](OCc4ccccc4)[C@@H]3OCc3cn([C@@H]4O[C@H](CO)[C@@H](O[C@@H]5O[C@H](CO)[C@H](O)[C@H](O)[C@H]5O)[C@H](O)[C@H]4O)nn3)cc2)[C@H](OCc2cn([C@@H]3O[C@H](CO)[C@@H](O[C@@H]4O[C@H](CO)[C@H](O)[C@H](O)[C@H]4O)[C@H](O)[C@H]3O)nn2)[C@@H](OCc2ccccc2)[C@@H]1OCc1ccccc1 |  | relative potency (Galectin-3 [18]): 78.6
6.7 | 5300 µM | 4500 µM | 600 µM | 400 µM | 800 µM | 0.3 | 8300 µM | 80 µM | 5.3 | 600 µM | 8.6 | 800 µM | 700 µM | 300 µM | 1.4 | 2.5 | 1600 µM | 240 µM | O=C1NCc2ccc(cc2)CNC(=O)[C@@H]2O[C@@H](C/C=C/C[C@H]3O[C@H]1[C@@H](OCc1cn([C@@H]4O[C@H](CO)[C@@H](O[C@@H]5O[C@H](CO)[C@H](O)[C@H](O)[C@H]5O)[C@H](O)[C@H]4O)nn1)[C@H](OCc1ccccc1)[C@H]3OCc1ccccc1)[C@@H](OCc1ccccc1)[C@H](OCc1ccccc1)[C@H]2OCc1cn([C@@H]2O[C@H](CO)[C@@H](O[C@@H]3O[C@H](CO)[C@H](O)[C@H](O)[C@H]3O)[C@H](O)[C@H]2O)nn1 | 88% | relative potency (Galectin-3 [18]): 13.8
2.7 | 3100 µM | 2600 µM | 1800 µM | 700 µM | 600 µM | 2.3 | 2800 µM | 70 µM | 3.2 | 1500 µM | 5 | 1500 µM | 1200 µM | 500 µM | 1.8 | 4.6 | 220 µM | 130 µM | OC[C@H]1O[C@@H](O[C@H]2[C@H](O)[C@@H](O)[C@H](n3cc(-c4ccc(-c5cn([C@@H]6O[C@H](CO)[C@@H](O[C@@H]7O[C@H](CO)[C@H](O)[C@H](O)[C@H]7O)[C@H](O)[C@H]6O)nn5)cc4)nn3)O[C@@H]2CO)[C@H](O)[C@@H](O)[C@H]1O | 85% | inhibition (CHO): 34%; inhibition [25]: 39%; inhibition [22]: 44%; relative potency (Galectin-3 [18]): 15.7
